From ChEMBL document CHEMBL4261588, “Breathing new life into West Nile virus therapeutics; discovery and study of zafirlukast as an NS2B-NS3 protease inhibitor” (Eur J Med Chem, 2018)
The source made the active and inactive calls. The calls are words filed in the database; no cut-off is given here.

What was measured:
West Nile virus [1] = assay: Inhibition of West Nile virus NS2B-NS3 protease at 60 uM using Mca-KKR-GDap(DNP)AK-NH2 as substrate measured every 30 secs for 20 mins by FRET assay
[2] = Inhibition of West Nile virus NS2B-NS3 protease using Mca-KKR-GDap(DNP)AK-NH2 as substrate measured every 30 secs for 20 mins by FRET assay
In short: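 FRET read-out: protease cleavage of a peptide carrying a fluorophore and a quencher on either side of the cleavage site raises fluorescence in proportion to enzyme activity. IC50 is taken as the inhibitor concentration that lowers enzymatic activity by 50%.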

West Nile virus [3] = assay: Inhibition of West Nile virus NS2B-NS3 protease using Mca-KKR-GDap(DNP)AK-NH2 as substrate measured every 30 secs for 5 mins in presence of Brij35 by FRET assay
In short: (§1)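 Aggregation counter-screen run in the FRET protease assay, with inhibition followed across a range of detergent concentrations (0-0.2 %) of CHAPS and of Brij35.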

West Nile virus [4] = assay: Inhibition of West Nile virus NS2B-NS3 protease using Mca-KKR-GDap(DNP)AK-NH2 as substrate measured every 30 secs for 5 mins in presence of CHAPS by FRET assay; in short: as §1
West Nile virus [5] = assay: Mixed inhibition of West Nile virus NS2B-NS3 protease using Mca-KKR-GDap(DNP)AK-NH2 as substrate measured every 30 secs for 10 mins by Lineweaver-burk plot analysis

| SMILES | inhibition (West Nile virus [1]) | further results |
| --- | --- | --- |
| COc1cc(C(=O)NCc2ccccc2)ccc1Cc1cn(C)c2ccc(NC(=O)OC3CCCC3)cc12 | 5% | – |
| Cc1ccccc1S(=O)(=O)NC(=O)c1ccc(NC(=O)OC2CCCC2)cc1 | 4% | – |
| COc1cc(C(=O)NS(=O)(=O)c2ccccc2C)ccc1Cn1ccc2cc(NC(=O)OC3CCCC3)ccc21 | 79% | – |
| CCOC(=O)Nc1ccc2c(c1)c(Cc1ccc(C(=O)NS(=O)(=O)c3ccccc3C)cc1OC)cn2C | 12% | – |
| COc1cc(C(=O)NS(=O)(=O)c2ccccc2)ccc1Cc1cn(C)c2ccc(NC(=O)OC3CCCC3)cc12 | 81% | – |
| COC(=O)c1ccc(Cc2cn(C)c3ccc(NC(=O)OC4CCCC4)cc23)c(OC)c1 | 12% | – |
| COc1cc(C(=O)NS(=O)(=O)c2ccccc2C)ccc1Cc1cn(C)c2ccc(NC(=O)Oc3ccccc3)cc12 | 92% | IC50 [2]: 22 µM |
| COc1cc(C(=O)NS(=O)(=O)c2ccccc2C)ccc1Cc1cn(C)c2ccc(NC(=O)CC3CCCC3)cc12 | 33% | – |
| Cn1ccc2cc(NC(=O)OC3CCCC3)ccc21 | 6% | – |
| COC(=O)c1ccc(Cn2ccc3cc(NC(=O)OC4CCCC4)ccc32)c(OC)c1 | 5% | – |
| COc1cc(C(=O)NS(=O)(=O)c2ccccc2C)ccc1Cc1cccc(NC(=O)OC2CCCC2)c1 | 30% | – |
| COc1cc(C(=O)NS(=O)(=O)c2ccccc2C)ccc1Cc1cn(C)c2ccc(NC(=O)OC3CCCC3)cc12 [ZAFIRLUKAST] | – | inhibition (West Nile virus [3]): Active; inhibition (West Nile virus [4]): Active; IC50 [2]: 32 µM; inhibition (West Nile virus [5]): Active |
| Cc1ccccc1S(=O)(=O)NC(=O)c1ccc(Cc2cn(C)c3ccc(NC(=O)OC4CCCC4)cc23)cc1 | 64% | – |
